Reference: ChEMBL document CHEMBL2086376, “Total synthesis of 2''',5'''-diepisilvestrol and its C1''' epimer: key structure activity relationships at C1''' and C2'''” (J Nat Prod, 2012)
Activity calls are given as the source filed them. No cut-off for these calls is given here.

Tests used:
[1] = species: Oryctolagus cuniculus; experiment: Inhibition of translation in rabbit reticulocyte lysate by luciferase assay; assay type: functional
Summary of the method: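 Cell-free translation in rabbit reticulocyte lysate, final KCl 135 mM, programmed with 8 μg/mL capped FF/HCV/Ren bicistronic mRNA. Firefly and Renilla luciferase activities were the read-out.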

[2] = system: Leukemia cell; experiment: Anticancer activity in patient with chronic lymphocytic leukemia; assay type: functional; conditions: Homo sapiens, read-out: LC50 (the source's name)
[3] = Cytotoxicity against human breast cancer cells; assay type: functional; conditions: Cancer cell lines, read-out: ED50 (the source's name)
[4] = Cytotoxicity against human lung cancer cells; assay type: functional; conditions: Cancer cell lines, read-out: ED50 (the source's name)
[5] = system: A549; experiment: Cytotoxicity against human A549 cells; assay type: functional, cell-based
[6] = Cytotoxicity against human colon cancer cells; assay type: functional, cell-based; conditions: Cancer cell lines

inhibition [1] | Structure (SMILES) | EC50 [3] | EC50 [4] | other results
inactive | COC(=O)[C@H]1[C@@H](O)[C@@]2(O)c3c(OC)cc(O[C@H]4O[C@@H]([C@@H](O)CO)CO[C@@H]4OC)cc3O[C@@]2(c2ccc(OC)cc2)[C@@H]1c1ccccc1 | – | – | –
Active | COC(=O)[C@H]1[C@@H](O)[C@@]2(O)c3c(OC)cc(O[C@@H]4O[C@@H]([C@@H](O)CO)CO[C@@H]4OC)cc3O[C@@]2(c2ccc(OC)cc2)[C@@H]1c1ccccc1 | – | – | –
Active | COC(=O)[C@H]1[C@@H](O)[C@@]2(O)c3c(OC)cc(O[C@@H]4O[C@@H]([C@H](O)CO)CO[C@@H]4OC)cc3O[C@@]2(c2ccc(OC)cc2)[C@@H]1c1ccccc1 | 1.5 nM | 1.2 nM | –

The next lines start with the compound.

Structure (SMILES) | inhibition [1] | EC50 [3] | EC50 [4] | other results
COC(=O)[C@H]1[C@@H](O)[C@@]2(O)c3c(OC)cc(O[C@@H]4O[C@@H]([C@H](O)CO)CO[C@H]4OC)cc3O[C@@]2(c2ccc(OC)cc2)[C@@H]1c1ccccc1 [SILVESTROL] | – | 1.5 nM | 1.2 nM | CC50 [2]: 6.9 nM
COC(=O)[C@H]1[C@@H](O)[C@@]2(O)c3c(OC)cc(O[C@@H]4O[C@@H]([C@@H](O)CO)CO[C@H]4OC)cc3O[C@@]2(c2ccccc2)[C@@H]1c1ccccc1 | – | – | – | IC50 [5]: 130 nM; IC50 [6]: 10 nM
